Reference: ChEMBL document CHEMBL3217512, “Indole/triazole conjugates are selective inhibitors and inducers of bacterial biofilms” (Medchemcomm, 2013)

Experiments:
Staphylococcus aureus [1] = assay: Inhibition of biofilm formation in Staphylococcus aureus 29213 after 24 hrs by crystal violet staining-based assay; format: functional, organism-based; conditions: Staphylococcus aureus, 29213, 24 h
In short: (§1)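 Compounds active in the 150 μM screen were taken into dose-response studies under static conditions with a crystal violet read-out. IC50 is the concentration that inhibits 50% of biofilm growth relative to an untreated control.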

Escherichia coli [2] = assay: Inhibition of biofilm formation in Escherichia coli K-12 ER2718 after 24 hrs by crystal violet staining-based assay; format: functional, organism-based; conditions: K-12 ER2718, 24 h; in short: as §1
Staphylococcus aureus [3] = assay: Inhibition of biofilm formation in methicillin-resistant Staphylococcus aureus BAA 44 after 24 hrs by crystal violet staining-based assay; format: functional, organism-based; conditions: BAA 44, 24 h
In short: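 Static biofilm development in MRSA, read out by crystal violet staining against an untreated control. Initial screen at 150 μM. Inhibitors then went to dose-response, with IC50 taken as the concentration giving 50% inhibition of biofilm growth. Induction was judged at 50 μM: under 50% induction counted as "inducer", over 50% as "strong inducer".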

Acinetobacter baumannii [4] = assay: Antimicrobial activity against Acinetobacter baumannii 19606 assessed as effect on planktonic growth at IC50 after 2 to 24 hrs by colony count method; parameters: species or system ATCC 19606
Escherichia coli [5] = assay: Induction of biofilm formation in Escherichia coli K-12 ER2718 assessed as concentration required for 75% promotion of biofilm formation after 24 hrs by crystal violet staining-based assay; format: functional
In short: (§2)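 For strong inducers of E. coli biofilm, dose-response curves were run in the static crystal violet assay. PC25, PC50 and PC75 are the concentrations promoting biofilm formation by 25%, 50% and 75%.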

Escherichia coli [6] = assay: Reversal of N-(2-(4-(((3aR,8aR)-1,2,3,3a,8,8a-hexahydropyrrolo[2,3-b]indol-3a-yl)methyl)-1H-1,2,3-triazol-1-yl)ethyl)-4-hexylbenzamide-induced biofilm inhibition in Escherichia coli K-12 ER2718; format: functional, organism-based
In short: (§3)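 E. coli static crystal violet biofilm assay. The inducer was added at its PC25, PC50 or PC75 concentration together with the reference inhibitor at a fixed concentration. Reversal was taken as the reduction in the inhibitor's anti-biofilm activity.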

Escherichia coli [7] = assay: Reversal of N-(2-(4-(((3aR,8aR)-1,2,3,3a,8,8a-hexahydropyrrolo[2,3-b]indol-3a-yl)methyl)-1H-1,2,3-triazol-1-yl)ethyl)-4-hexylbenzamide-induced biofilm inhibition in Escherichia coli K-12 ER2718 at PC75 relative to control; format: functional; parameters: scale not given: the % may be the effect or the level left; in short: as §3
Escherichia coli [8] = assay: Antimicrobial activity against Escherichia coli K-12 ER2718 assessed as effect on planktonic growth at PC25 after 2 to 24 hrs by colony count method; format: organism-based
Staphylococcus aureus [9] = assay: Antimicrobial activity against Staphylococcus aureus 29213 assessed as effect on planktonic growth at IC50 after 2 to 24 hrs; format: organism-based; conditions: in vivo
Escherichia coli [10] = assay: Antimicrobial activity against Escherichia coli K-12 ER2718 assessed as effect on planktonic growth at PC50 after 2 to 24 hrs; format: organism-based
Staphylococcus aureus [11] = assay: Antimicrobial activity against Staphylococcus aureus 29213 assessed as effect on planktonic growth at IC50 after 2 to 24 hrs by colony count method; format: organism-based; conditions: in vivo
Escherichia coli [12] = assay: Reversal of N-(2-(4-(((3aR,8aR)-1,2,3,3a,8,8a-hexahydropyrrolo[2,3-b]indol-3a-yl)methyl)-1H-1,2,3-triazol-1-yl)ethyl)-4-hexylbenzamide-induced biofilm inhibition in Escherichia coli K-12 ER2718 at PC50 relative to control; format: functional; parameters: scale not given: the % may be the effect or the level left; in short: as §3
Escherichia coli [13] = assay: Antimicrobial activity against Escherichia coli K-12 ER2718 assessed as effect on planktonic growth at 50 uM after 2 to 24 hrs; format: organism-based
In short: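 Growth curve analysis of planktonic bacteria with each biofilm inducer at 50 μM, used to assess toxicity.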

Escherichia coli [14] = assay: Antimicrobial activity against Escherichia coli K-12 ER2718 assessed as effect on planktonic growth at PC25 after 2 to 24 hrs; format: organism-based
Escherichia coli [15] = assay: Induction of biofilm formation in Escherichia coli K-12 ER2718 at 50 uM after 24 hrs by crystal violet staining-based assay relative to control; format: functional
In short: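 Static biofilm assay with compounds at 50 μM and crystal violet read-out, relative to an untreated control. Compounds increasing biofilm by less than 50% were called inducers, and by more than 50% strong inducers.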

Escherichia coli [16] = assay: Induction of biofilm formation in Escherichia coli K-12 ER2718 assessed as concentration required for 25% promotion of biofilm formation after 24 hrs by crystal violet staining-based assay; format: functional; in short: as §2
Escherichia coli [17] = assay: Reversal of N-(2-(4-(((3aR,8aR)-1,2,3,3a,8,8a-hexahydropyrrolo[2,3-b]indol-3a-yl)methyl)-1H-1,2,3-triazol-1-yl)ethyl)-4-hexylbenzamide-induced biofilm inhibition in Escherichia coli K-12 ER2718 at PC25 relative to control; format: functional; parameters: scale not given: the % may be the effect or the level left; in short: as §3
Escherichia coli [18] = assay: Antimicrobial activity against Escherichia coli K-12 ER2718 assessed as effect on planktonic growth at PC50 after 2 to 24 hrs by colony count method; format: organism-based; conditions: in vivo
Escherichia coli [19] = assay: Antimicrobial activity against Escherichia coli K-12 ER2718 assessed as effect on planktonic growth at IC50 after 2 to 24 hrs by colony count method; format: organism-based
Staphylococcus aureus [20] = assay: Antimicrobial activity against methicillin-resistant Staphylococcus aureus BAA 44 assessed as effect on planktonic growth at IC50 after 2 to 24 hrs by colony count method; format: organism-based; conditions: in vivo
Escherichia coli [21] = assay: Antimicrobial activity against Escherichia coli K-12 ER2718 assessed as effect on planktonic growth at PC75 after 2 to 24 hrs; format: organism-based; conditions: in vivo
Acinetobacter baumannii [22] = assay: Inhibition of biofilm formation in Acinetobacter baumannii 19606 at 150 uM after 24 hrs by crystal violet staining-based assay relative to control; format: functional; conditions: ATCC 19606 = CIP 70.34 = JCM 6841, 24 h
Escherichia coli [23] = assay: Antimicrobial activity against Escherichia coli K-12 ER2718 assessed as effect on planktonic growth at PC75 after 2 to 24 hrs by colony count method; format: organism-based; conditions: in vivo
Staphylococcus aureus [24] = assay: Antimicrobial activity against methicillin-resistant Staphylococcus aureus BAA 44 assessed as effect on planktonic growth at IC50 after 2 to 24 hrs; format: organism-based; conditions: in vivo
Escherichia coli [25] = assay: Antimicrobial activity against Escherichia coli K-12 ER2718 assessed as effect on planktonic growth at PC25 in presence of N-(2-(4-(((3aR,8aR)-1,2,3,3a,8,8a-hexahydropyrrolo[2,3-b]indol-3a-yl)methyl)-1H-1,2,3-triazol-1-yl)ethyl)-4-hexylbenzamide; format: organism-based
Escherichia coli [26] = assay: Induction of biofilm formation in Escherichia coli K-12 ER2718 assessed as concentration required for 50% promotion of biofilm formation after 24 hrs by crystal violet staining-based assay; format: functional; in short: as §2
Escherichia coli [27] = assay: Antimicrobial activity against Escherichia coli K-12 ER2718 assessed as effect on planktonic growth at PC50 in presence of N-(2-(4-(((3aR,8aR)-1,2,3,3a,8,8a-hexahydropyrrolo[2,3-b]indol-3a-yl)methyl)-1H-1,2,3-triazol-1-yl)ethyl)-4-hexylbenzamide; format: organism-based; conditions: in vivo
Acinetobacter baumannii [28] = assay: Antimicrobial activity against Acinetobacter baumannii 19606 assessed as effect on planktonic growth at IC50 after 2 to 24 hrs; parameters: species or system ATCC 19606
Escherichia coli [29] = assay: Antimicrobial activity against Escherichia coli K-12 ER2718 assessed as effect on planktonic growth at PC75 in presence of N-(2-(4-(((3aR,8aR)-1,2,3,3a,8,8a-hexahydropyrrolo[2,3-b]indol-3a-yl)methyl)-1H-1,2,3-triazol-1-yl)ethyl)-4-hexylbenzamide; format: organism-based; conditions: in vivo
Escherichia coli [30] = assay: Antimicrobial activity against Escherichia coli K-12 ER2718 assessed as effect on planktonic growth at IC50 after 2 to 24 hrs; format: organism-based

CCCCCCc1ccc(C(=O)NCCn2cc(C[C@@]34CCN[C@@H]3Nc3ccccc34)nn2)cc1
IC50 (Staphylococcus aureus [1]): 12.5 µM | IC50 (Escherichia coli [2]): 100 µM | IC50 (Staphylococcus aureus [3]): 3.4 µM

CCCCCCc1ccc(C(=O)NCCn2cc(Cc3c[nH]c4ccccc34)nn2)cc1
Activity (Acinetobacter baumannii [4]): Non-toxic | IC50 (Staphylococcus aureus [1]): 174 µM | Activity (Escherichia coli [5]): 160.7 µM | Activity (Escherichia coli [6]): Dose-dependent effect | Activity (Escherichia coli [7]): 87% | Activity (Escherichia coli [8]): Non-toxic | Activity (Staphylococcus aureus [9]): Non-toxic | Activity (Escherichia coli [10]): Non-toxic | Activity (Staphylococcus aureus [11]): Non-toxic | Activity (Escherichia coli [12]): 47% | Activity (Escherichia coli [13]): Non-toxic | IC50 (Staphylococcus aureus [3]): 313 µM | Activity (Escherichia coli [14]): Non-toxic | Activity (Escherichia coli [15]): >50% | Activity (Escherichia coli [16]): 47.8 µM | Activity (Escherichia coli [17]): 7.7% | Activity (Escherichia coli [18]): Non-toxic | Activity (Escherichia coli [19]): Non-toxic | Activity (Staphylococcus aureus [20]): Non-toxic | Activity (Escherichia coli [21]): Non-toxic | inhibition at 150 µM (Acinetobacter baumannii [22]): 25% | Activity (Escherichia coli [23]): Non-toxic | Activity (Staphylococcus aureus [24]): Non-toxic | Activity (Escherichia coli [25]): Non-toxic | Activity (Escherichia coli [26]): 82.6 µM | Activity (Escherichia coli [27]): Non-toxic | Activity (Acinetobacter baumannii [28]): Non-toxic | Activity (Escherichia coli [29]): Non-toxic | Activity (Escherichia coli [30]): Non-toxic
